Assay results: ChEMBL document CHEMBL3352558, “β-Keto and β-hydroxyphosphonate analogs of biotin-5'-AMP are inhibitors of holocarboxylase synthetase” (Bioorg Med Chem Lett, 2014)
The source made the active and inactive calls. The calls are words filed in the database; no cut-off is given here.

Columns and labels:
[1] = Selectivity for Staphylococcus aureus biotin protein ligase over human HLCS
[2] = target: T1, Biotin--protein ligase (Homo sapiens) (UniProt P50747); experiment: Competitive inhibition of human recombinant HLCS using P67 as substrate by Western blotting analysis in presence of biotin
T1 sequence (whole entry): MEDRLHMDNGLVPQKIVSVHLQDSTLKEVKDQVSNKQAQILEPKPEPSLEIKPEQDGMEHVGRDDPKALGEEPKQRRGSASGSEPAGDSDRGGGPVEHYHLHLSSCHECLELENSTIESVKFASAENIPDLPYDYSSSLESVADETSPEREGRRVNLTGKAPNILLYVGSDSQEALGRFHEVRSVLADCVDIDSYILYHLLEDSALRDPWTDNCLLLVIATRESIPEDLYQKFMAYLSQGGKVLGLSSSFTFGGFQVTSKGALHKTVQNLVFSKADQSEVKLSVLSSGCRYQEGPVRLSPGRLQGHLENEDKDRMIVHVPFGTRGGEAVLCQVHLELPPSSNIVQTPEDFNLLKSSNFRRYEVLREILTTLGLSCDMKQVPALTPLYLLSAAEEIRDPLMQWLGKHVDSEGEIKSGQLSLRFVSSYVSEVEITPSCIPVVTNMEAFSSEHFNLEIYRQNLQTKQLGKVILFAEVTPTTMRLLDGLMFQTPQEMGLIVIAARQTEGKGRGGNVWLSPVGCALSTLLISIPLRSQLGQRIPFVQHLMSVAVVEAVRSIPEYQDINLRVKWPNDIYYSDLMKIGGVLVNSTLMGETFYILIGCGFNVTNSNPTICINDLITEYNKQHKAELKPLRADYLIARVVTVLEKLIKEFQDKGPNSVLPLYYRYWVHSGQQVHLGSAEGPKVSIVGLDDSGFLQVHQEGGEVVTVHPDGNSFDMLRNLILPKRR
How it was run: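 Recombinant HLCS (30 nM) with 2 µM p67 and the activity-assay cofactors; inhibitor fixed at 250 µM or absent, biotin varied 0-360 µM. Reactions stopped with Tricine loading dye and 95°C for 10 min. Biotinylated p67 detected by Western blot with anti-biotin and infrared imaging.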

[3] = Binding affinity to Staphylococcus aureus biotin protein ligase
[4] = target: T1, Biotin--protein ligase (Homo sapiens); experiment: Inhibition of human recombinant HLCS using P67 as substrate at 500 uM after 2 hrs relative to vehicle-treated control
[5] = target: T1, Biotin--protein ligase (Homo sapiens); experiment: (§1) Inhibition of human recombinant HLCS using P67 as substrate after 2 hrs relative to vehicle-treated control
Biotin--protein ligase = target: T2, Biotin--protein ligase (Homo sapiens, UniProt P50747); experiment: as §1
T2 sequence (P50747 whole entry): T1 sequence (whole entry)

Row | Selectivity ratio [1] | inhibition [2] | inhibition [4] | inhibition [5] | IC50 (Biotin--protein ligase) | Ki (Biotin--protein ligase) | Compound | Ki [3]
1 | > 1100 | – | – | – | – | – | Nc1ncnc2c1ncn2[C@@H]1O[C@H](Cn2cc(CCCC[C@@H]3SC[C@@H]4NC(=O)N[C@@H]43)nn2)[C@@H](O)[C@H]1O | –
2 | – | inactive | – | – | – | – | COP(=O)(O)CC(=O)CCCC[C@@H]1SC[C@@H]2NC(=O)N[C@@H]21 | –
3 | – | Active | 81.3% | Dose-dependent effect | 39.7 µM | 2 µM | Nc1ncnc2c1ncn2[C@@H]1O[C@H](COP(=O)(O)CC(=O)CCCC[C@@H]2SC[C@@H]3NC(=O)N[C@@H]32)[C@@H](O)[C@H]1O | –
4 | – | Active | 67.7% | – | 204 µM | 10.4 µM | Nc1ncnc2c1ncn2[C@@H]1O[C@H](COP(=O)(O)CC(O)CCCC[C@@H]2SC[C@@H]3NC(=O)N[C@@H]32)[C@@H](O)[C@H]1O (stereo partly drawn) | –

Row | Compound | Selectivity ratio [1] | inhibition [2] | inhibition [4] | inhibition [5] | IC50 (Biotin--protein ligase) | Ki (Biotin--protein ligase) | Ki [3]
5 | Nc1ncnc2c1ncn2[C@@H]1O[C@H](COP(=O)(O)OCCCCC[C@@H]2SC[C@@H]3NC(=O)N[C@@H]32)[C@@H](O)[C@H]1O | – | – | 98% | – | – | – | 0.03 µM
